Measured values as given in ChEMBL document CHEMBL4689842, “EUbOPEN Chemogenomics Library wave 1” (2021).

Test system: U2OS
Assay: Multiplex assay against U2OS
Assay type: toxicity, cell-based
Conditions: human
Method in brief: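 Hoechst33342, BioTracker Green Microtubule Cytoskeleton Dye, MitoTracker Red and Annexin V Alexa Fluor 680 were added to live cells at seeding, and imaging on a CQ1 microscope at 37°C and 5% CO2 followed compound addition. Gating by CellPathfinder machine learning separated cells into Hoechst high-intensity objects or normal cells, then normal cells into healthy, pyknosed or fragmented nuclei, then pyknosed cells into mitotic or apoptotic. Per cents of healthy-nucleus cells are reported for the tubulin, mitochondrial-mass and membrane-permeability phenotypes.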

[1] = 12 h, 1 µM, compound concentration 1 uM, replicate 1
[2] = 12 h, 1 µM, compound concentration 1 uM, replicate 2
[3] = 12 h, 10 µM, compound concentration 10 uM, replicate 1
[4] = 12 h, 10 µM, compound concentration 10 uM, replicate 2
[5] = 24 h, 1 µM, compound concentration 1 uM, replicate 1
[6] = 24 h, 1 µM, compound concentration 1 uM, replicate 2
[7] = 24 h, 10 µM, compound concentration 10 uM, replicate 1
[8] = 24 h, 10 µM, compound concentration 10 uM, replicate 2
[9] = 48 h, 1 µM, compound concentration 1 uM, replicate 1
[10] = 48 h, 1 µM, compound concentration 1 uM, replicate 2
[11] = 48 h, 10 µM, compound concentration 10 uM, replicate 1
[12] = 48 h, 10 µM, compound concentration 10 uM, replicate 2

## CN1CCN(c2ccc(OC(F)(F)F)c(Nc3ncc4c(n3)-c3c(c(C(N)=O)nn3CCO)CC4)c2)CC1 [ONVANSERTIB]
[1]
  Population Apoptotic (%): 36%
  Population Fragmented Nuclei (%): 14%
  Population Healthy Nuclei (%): 78%
  Population Hoechst High Intensity Objects (%): 6%
  Population Membrane Permeable-Phenotype (%): 11%
  Population Mitochondria Different-Phenotype (%): 10%
  Population Mitotic Cells (%): 63%
  Population Normal (%): 94%
  Population Pyknosed Nuclei (%): 7%
  Population Tubulin-Different-Phenotype (%): 13%
  Total Cell Count: 569
[2]
  Population Apoptotic (%): 25%
  Population Fragmented Nuclei (%): 11%
  Population Healthy Nuclei (%): 80%
  Population Hoechst High Intensity Objects (%): 14%
  Population Membrane Permeable-Phenotype (%): 0%
  Population Mitochondria Different-Phenotype (%): 14%
  Population Mitotic Cells (%): 75%
  Population Normal (%): 85%
  Population Tubulin-Different-Phenotype (%): 16%
  Total Cell Count: 66
[3]
  Population Apoptotic (%): 72%
  Population Fragmented Nuclei (%): 10%
  Population Healthy Nuclei (%): 79%
  Population Hoechst High Intensity Objects (%): 6%
  Population Membrane Permeable-Phenotype (%): 3%
  Population Mitochondria Different-Phenotype (%): 77%
  Population Mitotic Cells (%): 27%
  Population Normal (%): 93%
  Population Pyknosed Nuclei (%): 10%
  Population Tubulin-Different-Phenotype (%): 84%
  Total Cell Count: 150
[4]
  Population Apoptotic (%): 40%
  Population Fragmented Nuclei (%): 9%
  Population Healthy Nuclei (%): 78%
  Population Hoechst High Intensity Objects (%): 19%
  Population Membrane Permeable-Phenotype (%): 0%
  Population Mitochondria Different-Phenotype (%): 84%
  Population Mitotic Cells (%): 60%
  Population Normal (%): 80%
  Population Pyknosed Nuclei (%): 12%
  Population Tubulin-Different-Phenotype (%): 78%
  Total Cell Count: 61
[5]
  Population Apoptotic (%): 35%
  Population Fragmented Nuclei (%): 14%
  Population Healthy Nuclei (%): 73%
  Population Hoechst High Intensity Objects (%): 7%
  Population Membrane Permeable-Phenotype (%): 12%
  Population Mitochondria Different-Phenotype (%): 17%
  Population Mitotic Cells (%): 64%
  Population Normal (%): 92%
  Population Pyknosed Nuclei (%): 12%
  Population Tubulin-Different-Phenotype (%): 18%
  Total Cell Count: 962
[6]
  Population Apoptotic (%): 57%
  Population Fragmented Nuclei (%): 21%
  Population Healthy Nuclei (%): 65%
  Population Hoechst High Intensity Objects (%): 5%
  Population Membrane Permeable-Phenotype (%): 5%
  Population Mitochondria Different-Phenotype (%): 32%
  Population Mitotic Cells (%): 42%
  Population Normal (%): 94%
  Population Pyknosed Nuclei (%): 13%
  Population Tubulin-Different-Phenotype (%): 11%
  Total Cell Count: 73
[7]
  Population Apoptotic (%): 82%
  Population Healthy Nuclei (%): 79%
  Population Hoechst High Intensity Objects (%): 4%
  Population Membrane Permeable-Phenotype (%): 1%
  Population Mitochondria Different-Phenotype (%): 77%
  Population Mitotic Cells (%): 17%
  Population Normal (%): 95%
  Population Pyknosed Nuclei (%): 9%
  Population Tubulin-Different-Phenotype (%): 53%
  Total Cell Count: 151
[8]
  Population Apoptotic (%): 40%
  Population Fragmented Nuclei (%): 11%
  Population Healthy Nuclei (%): 77%
  Population Hoechst High Intensity Objects (%): 16%
  Population Membrane Permeable-Phenotype (%): 5%
  Population Mitochondria Different-Phenotype (%): 82%
  Population Mitotic Cells (%): 60%
  Population Normal (%): 83%
  Population Pyknosed Nuclei (%): 11%
  Population Tubulin-Different-Phenotype (%): 55%
  Total Cell Count: 55
[9]
  Population Apoptotic (%): 62%
  Population Fragmented Nuclei (%): 25%
  Population Healthy Nuclei (%): 56%
  Population Hoechst High Intensity Objects (%): 5%
  Population Membrane Permeable-Phenotype (%): 14%
  Population Mitochondria Different-Phenotype (%): 49%
  Population Mitotic Cells (%): 37%
  Population Normal (%): 94%
  Population Pyknosed Nuclei (%): 18%
  Population Tubulin-Different-Phenotype (%): 13%
  Total Cell Count: 1338
[10]
  Population Apoptotic (%): 53%
  Population Fragmented Nuclei (%): 27%
  Population Healthy Nuclei (%): 45%
  Population Hoechst High Intensity Objects (%): 6%
  Population Membrane Permeable-Phenotype (%): 24%
  Population Mitochondria Different-Phenotype (%): 48%
  Population Mitotic Cells (%): 46%
  Population Normal (%): 93%
  Population Pyknosed Nuclei (%): 27%
  Population Tubulin-Different-Phenotype (%): 12%
  Total Cell Count: 97
[11]
  Population Apoptotic (%): 91%
  Population Fragmented Nuclei (%): 17%
  Population Healthy Nuclei (%): 63%
  Population Hoechst High Intensity Objects (%): 2%
  Population Membrane Permeable-Phenotype (%): 5%
  Population Mitochondria Different-Phenotype (%): 60%
  Population Mitotic Cells (%): 8%
  Population Normal (%): 97%
  Population Pyknosed Nuclei (%): 19%
  Population Tubulin-Different-Phenotype (%): 43%
  Total Cell Count: 153
[12]
  Population Apoptotic (%): 57%
  Population Fragmented Nuclei (%): 20%
  Population Hoechst High Intensity Objects (%): 10%
  Population Membrane Permeable-Phenotype (%): 28%
  Population Mitochondria Different-Phenotype (%): 67%
  Population Mitotic Cells (%): 42%
  Population Normal (%): 89%
  Population Pyknosed Nuclei (%): 15%
  Population Tubulin-Different-Phenotype (%): 57%
  Total Cell Count: 59
